Screening data deposited in PubChem by The Scripps Research Institute Molecular Screening Center.
The list is not random: actives were taken first. Their share in the collection is about 1.9%.
LEDGF integ inh = blocks HIV-1 LEDGF/p75-dependent DNA integration; 370,000 tested, 0.64% active; inhibition, % at 3.7 µM; TR-FRET IN-LEDGF/p75 DNA integration, Eu/Cy5;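 active = inhibition above the screen-wide mean plus 3 SD, cut at about 13% in these data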;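 note: signal is the Cy5 over europium emission ratio at 671 and 618 nm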
MBD2 DNA inh = inhibitors of human MBD2 binding to methylated oligonucleotide; inhibition, % at 4.4 µM; 370,000 tested, 0.31% active; Q9UBB5; TR-FRET; in the data active = inhibition above about 13%
TDP2 absorb = TDP2 (human) inhibition, absorbance primary screen; recombinant TDP2, T5PNP hydrolysis, p-nitrophenol absorbance 415 nm; inhibition, % at 12.8 µM; 370,000 tested, 0.34% active; O95551;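 active = inhibition above the mean of all tested compounds plus 3 SD, set per campaign, cut at about 25% in these data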
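Test system: Human TDP2 enzyme | Reagent: 5 mM T5PNP | Compound dosing: 12.8 µM single point, 1% DMSO | Incubation: Enzyme reaction with compound for 2 h at 37 °C | Technique: p-Nitrophenol epi absorbance | Read-out: % inhibition relative to enzyme-containing and enzyme-free wells | Benchmarks: High control without enzyme, low control DMSO plus TDP2 | Replicates: Singlicate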
Tn7 DDE FP = disrupts Tn7 cyclic peptide binding to fibrin D-Dimer-E complex | FP displacement of FITC-Tn7 peptide from fibrin DD(E); 0% = median of compound wells per plate | inhibition, % at 8.3 µM | 370,000 tested, 0.13% active | AID 720508;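 active = inhibition above the mean of compounds falling within the control limits plus 3 SD of them, cut at about 14% in these data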
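Test system – human fibrin DD(E) · Times – 10 min preincubation, 3 h with tracer, room temperature · Detection – fluorescence polarization of the labelled Tn7 tracer · Measure – percent inhibition normalized to high-control wells · Benchmarks – high control wells with 10 µM unlabelled Aha-Tn7 peptide (full inhibition) · Repeats – singlicate testing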
DDE Tn6 FP inh = disrupts Tn6 cyclic peptide binding to fibrin D-Dimer-E complex; P02675; Fibrin DD(E) TRITC-Tn6 fluorescence polarization displacement; inhibition, % at 8.3 µM; 370,000 tested, 0.21% active;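 active = inhibition above a per-campaign cutoff: mean of compounds within control limits plus 3 SD, cut at about 15% in these data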
UHRF1 binding = human UHRF1 methylated DNA binding inhibitors. UHRF1 binding to methylated oligo, TR-FRET. inhibition, % at 4.4 µM. 370,000 tested, 0.75% active. AID 687016; in the data active = inhibition above about 21%;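 note: UHRF1 SRA domain binding a hemimethylated CpG hairpin DNA probe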
Target sequence (Q96T88 whole entry, looked up, the tested form may be a part): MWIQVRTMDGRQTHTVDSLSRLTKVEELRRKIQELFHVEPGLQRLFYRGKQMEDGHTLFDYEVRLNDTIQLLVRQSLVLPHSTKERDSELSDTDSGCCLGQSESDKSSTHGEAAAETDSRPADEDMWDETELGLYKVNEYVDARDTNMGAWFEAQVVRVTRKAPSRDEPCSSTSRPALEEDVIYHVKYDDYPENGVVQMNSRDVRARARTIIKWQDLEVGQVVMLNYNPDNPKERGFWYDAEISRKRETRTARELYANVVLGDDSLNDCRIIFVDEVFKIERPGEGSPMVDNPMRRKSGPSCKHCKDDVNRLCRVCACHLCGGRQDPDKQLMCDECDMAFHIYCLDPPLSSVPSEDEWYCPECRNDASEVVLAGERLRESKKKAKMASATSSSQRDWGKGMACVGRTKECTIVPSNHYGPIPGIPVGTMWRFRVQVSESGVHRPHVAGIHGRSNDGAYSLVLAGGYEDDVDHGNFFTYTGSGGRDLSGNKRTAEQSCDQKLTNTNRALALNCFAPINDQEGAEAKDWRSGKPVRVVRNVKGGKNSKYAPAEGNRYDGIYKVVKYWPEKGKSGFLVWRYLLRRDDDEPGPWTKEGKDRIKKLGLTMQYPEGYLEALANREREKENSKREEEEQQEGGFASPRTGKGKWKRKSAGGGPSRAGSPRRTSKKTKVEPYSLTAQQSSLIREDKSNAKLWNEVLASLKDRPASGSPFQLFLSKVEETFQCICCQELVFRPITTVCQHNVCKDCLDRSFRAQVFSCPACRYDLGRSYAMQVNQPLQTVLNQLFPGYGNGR
Numbers stand for hits.

Screening Cc1ccc(NC(=O)/C(=C\c2ccco2)NC(=O)c2ccco2)cc1 returned LEDGF integ inh inactive, MBD2 DNA inh inactive, TDP2 absorb inactive, Tn7 DDE FP inactive, DDE Tn6 FP inh inactive and UHRF1 binding inactive.
CCC(C)N(C(=O)COC(=O)CNC(=O)c1sc2ccccc2c1Cl)C1CCS(=O)(=O)C1 (centres undefined) was read as LEDGF integ inh inactive, MBD2 DNA inh inactive, TDP2 absorb inactive, Tn7 DDE FP inactive, DDE Tn6 FP inh inactive and UHRF1 binding 21.
CC(COc1ccc(C#N)cc1F)CN1CCC(C(O)(c2ccccc2)c2ccccc2)CC1 (centres undefined) was read as LEDGF integ inh inactive, MBD2 DNA inh inactive, TDP2 absorb inactive, Tn7 DDE FP inactive, DDE Tn6 FP inh inactive and UHRF1 binding inactive.
For C=CCSC1=N/C(=C\c2sccc2C)C(=O)S1 the results were LEDGF integ inh inactive, MBD2 DNA inh inactive, TDP2 absorb inactive, Tn7 DDE FP inactive, DDE Tn6 FP inh inactive and UHRF1 binding inactive.
Screening O=S(=O)(c1ccccc1)N1CCCc2nc(-c3ccc(Br)cc3)ccc21 returned LEDGF integ inh inactive, MBD2 DNA inh inactive, TDP2 absorb inactive, Tn7 DDE FP inactive, DDE Tn6 FP inh inactive and UHRF1 binding inactive.
For CC1(C(=O)NCc2ccccc2)Cc2c(-c3ccc(C(N)=O)cc3)ccnc2O1 (centres undefined) the results were LEDGF integ inh inactive, MBD2 DNA inh inactive, TDP2 absorb inactive, Tn7 DDE FP inactive, DDE Tn6 FP inh inactive and UHRF1 binding inactive.
O=C(O)c1[nH]c2ccccc2c1C(c1cc(Cl)cc([N+](=O)[O-])c1O)c1c(C(=O)O)[nH]c2ccccc12 was read as LEDGF integ inh 14, MBD2 DNA inh inactive, TDP2 absorb inactive, Tn7 DDE FP inactive, DDE Tn6 FP inh inactive and UHRF1 binding inactive.
CC(C)CC1O[C@@H](C)[C@@H]2CN3CCc4c([nH]c5ccccc45)[C@@H]3C[C@@H]2N1C (some centres undefined) was read as LEDGF integ inh inactive, MBD2 DNA inh inactive, TDP2 absorb inactive, Tn7 DDE FP inactive, DDE Tn6 FP inh inactive and UHRF1 binding inactive.
`C[C@H]1CN([C@@H](C)CO)C(=O)CCCn2nncc2CO[C@@H]1CN(C)C(=O)Nc1ccccc1F` gave LEDGF integ inh inactive, MBD2 DNA inh inactive, TDP2 absorb inactive, Tn7 DDE FP inactive, DDE Tn6 FP inh inactive and UHRF1 binding inactive.
Cc1ccc(Nc2nc(N)nc(CN3CCC(C)CC3)n2)c(C)c1 was read as LEDGF integ inh inactive, MBD2 DNA inh inactive, TDP2 absorb inactive, Tn7 DDE FP inactive, DDE Tn6 FP inh inactive and UHRF1 binding inactive.
Screening O=C(O)c1cccn2c(=O)c3ccccc3nc12 returned LEDGF integ inh inactive, MBD2 DNA inh inactive, TDP2 absorb inactive, Tn7 DDE FP inactive, DDE Tn6 FP inh inactive and UHRF1 binding 21.
`Cc1ccc(Cc2c(-c3ccc(Cl)cc3)nc3cc(C)ccn23)cc1` gave LEDGF integ inh inactive, MBD2 DNA inh inactive, TDP2 absorb inactive, Tn7 DDE FP inactive, DDE Tn6 FP inh inactive and UHRF1 binding 22.
For O=C1CS/C(=N/N=C/c2ccncc2)N1 the results were LEDGF integ inh inactive, MBD2 DNA inh inactive, TDP2 absorb inactive, Tn7 DDE FP inactive, DDE Tn6 FP inh inactive and UHRF1 binding inactive.
For CCOc1ccccc1C1CC(=O)Nc2cc3c(cc21)OCCO3 (centres undefined) the results were LEDGF integ inh inactive, MBD2 DNA inh inactive, TDP2 absorb inactive, Tn7 DDE FP inactive, DDE Tn6 FP inh inactive and UHRF1 binding 23.
`COc1ccc(-n2c(SCC(=O)Nc3ccccc3-c3ccccc3)nnc2-c2ccccc2)cc1` gave LEDGF integ inh inactive, MBD2 DNA inh inactive, TDP2 absorb inactive, Tn7 DDE FP inactive, DDE Tn6 FP inh inactive and UHRF1 binding inactive.
Screening CCN(CC(=O)Nc1ccc(NC(C)=O)cc1)C(=O)c1ccc(N(C)S(=O)(=O)c2ccc(C)cc2)cc1 returned LEDGF integ inh inactive, MBD2 DNA inh inactive, TDP2 absorb inactive, Tn7 DDE FP inactive, DDE Tn6 FP inh inactive and UHRF1 binding 42.
CCCCNC(=O)C[C@H]1C[C@@]2(C(=O)OC)C(=C[C@H](C(C)(C)C)O[C@@H]2C)N(CCC2=CCCCC2)C1=O was read as LEDGF integ inh inactive, MBD2 DNA inh inactive, TDP2 absorb inactive, Tn7 DDE FP inactive, DDE Tn6 FP inh inactive and UHRF1 binding inactive.
Screening Cc1ccccc1-c1nnnn1C1CCS(=O)(=O)C1 (centres undefined) returned LEDGF integ inh inactive, MBD2 DNA inh inactive, TDP2 absorb inactive, Tn7 DDE FP inactive, DDE Tn6 FP inh inactive and UHRF1 binding inactive.
`COc1ccc(CCNC(=O)Cn2nc(-c3ccccc3)ccc2=O)cc1` gave LEDGF integ inh inactive, MBD2 DNA inh inactive, TDP2 absorb inactive, Tn7 DDE FP inactive, DDE Tn6 FP inh inactive and UHRF1 binding inactive.
For CC(C)C[C@H]1COc2cc(NCc3ccc(Cl)c(Cl)c3)ccc2S(=O)(=O)N1 the results were LEDGF integ inh inactive, MBD2 DNA inh inactive, TDP2 absorb inactive, Tn7 DDE FP inactive, DDE Tn6 FP inh inactive and UHRF1 binding inactive.
`Cn1ccc(/C=N/N=C2/NC(=O)CS2)n1` gave LEDGF integ inh inactive, MBD2 DNA inh inactive, TDP2 absorb inactive, Tn7 DDE FP inactive, DDE Tn6 FP inh inactive and UHRF1 binding 37.
Cc1ccc(NC(=O)/C(=C\c2cccnc2)NC(=O)c2ccccc2)cc1 was read as LEDGF integ inh inactive, MBD2 DNA inh inactive, TDP2 absorb inactive, Tn7 DDE FP inactive, DDE Tn6 FP inh inactive and UHRF1 binding 21.
`Cc1ccc(OCc2nnc(SCC(=O)Nc3ccc(OCc4ccccc4)cc3)n2-c2ccc(Cl)cc2)cc1` gave LEDGF integ inh inactive, MBD2 DNA inh inactive, TDP2 absorb inactive, Tn7 DDE FP inactive, DDE Tn6 FP inh inactive and UHRF1 binding inactive.
Screening CN1c2ccc(-c3cccc(F)c3)cc2[C@H]2[C@H](CCN2S(=O)(=O)c2cccc(F)c2)[C@H]1CO returned LEDGF integ inh inactive, MBD2 DNA inh inactive, TDP2 absorb inactive, Tn7 DDE FP inactive, DDE Tn6 FP inh inactive and UHRF1 binding inactive.
For O=C(c1ccccc1)N1CCCc2ccccc21 the results were LEDGF integ inh inactive, MBD2 DNA inh inactive, TDP2 absorb inactive, Tn7 DDE FP inactive, DDE Tn6 FP inh inactive and UHRF1 binding 21.
O=C(CN1CCN(c2ccccn2)CC1)Nc1ccccc1 was read as LEDGF integ inh inactive, MBD2 DNA inh inactive, TDP2 absorb inactive, Tn7 DDE FP inactive, DDE Tn6 FP inh inactive and UHRF1 binding inactive.
Screening CCc1ccc(S(=O)(=O)/N=C2\C=C(Nc3ccc(C(=O)O)cc3)C(=O)c3ccccc32)cc1 returned LEDGF integ inh 29, MBD2 DNA inh inactive, TDP2 absorb 72, Tn7 DDE FP inactive, DDE Tn6 FP inh inactive and UHRF1 binding inactive.
O=C(CN1CCN(S(=O)(=O)c2ccc(F)cc2)CC1)c1ccc(O)c(O)c1 was read as LEDGF integ inh inactive, MBD2 DNA inh inactive, TDP2 absorb inactive, Tn7 DDE FP inactive, DDE Tn6 FP inh inactive and UHRF1 binding inactive.
